Laboratory results: ChEMBL document CHEMBL1127648, “Synthesis of 2-piperazinylbenzothiazole and 2-piperazinylbenzoxazole derivatives with 5-HT3 antagonist and 5-HT4 agonist properties” (J Med Chem, 1994)

What was measured:
[1] = target: D(2) dopamine receptor (Rattus norvegicus, UniProt P61169); test: Displacement of [3H]spiroperidol from D2 dopamine receptor
[2] = target: T1, Serotonin 1 (5-HT1) receptor (Rattus norvegicus, UniProt P28564+P30940+P19327+P28565); test: Binding affinity towards 5-hydroxytryptamine 1 receptor using [3H]5-HT as radioligand; assay type: protein assay
Method in brief: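 Rat cortex homogenized in 50 mM Tris-HCl and preincubated at 37 °C for 10 min. Membranes were resuspended with 0.1% ascorbic acid and 10 μM pargyline. Incubated with 0.3 nM [3H]-5-HT and varying test concentrations at 37 °C for 10 min, then filtered and counted by scintillation. IC50 is the mean of 4–6 experiments.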

[3] = target: T2, Serotonin 3 (5-HT3) receptor (Rattus norvegicus, UniProt P35563+Q9JJ16); test: Inhibition of [3H]BRL-43694 binding to rat 5-hydroxytryptamine 3 receptor; assay type: protein-complex assay
T2 sequence (P35563 whole entry): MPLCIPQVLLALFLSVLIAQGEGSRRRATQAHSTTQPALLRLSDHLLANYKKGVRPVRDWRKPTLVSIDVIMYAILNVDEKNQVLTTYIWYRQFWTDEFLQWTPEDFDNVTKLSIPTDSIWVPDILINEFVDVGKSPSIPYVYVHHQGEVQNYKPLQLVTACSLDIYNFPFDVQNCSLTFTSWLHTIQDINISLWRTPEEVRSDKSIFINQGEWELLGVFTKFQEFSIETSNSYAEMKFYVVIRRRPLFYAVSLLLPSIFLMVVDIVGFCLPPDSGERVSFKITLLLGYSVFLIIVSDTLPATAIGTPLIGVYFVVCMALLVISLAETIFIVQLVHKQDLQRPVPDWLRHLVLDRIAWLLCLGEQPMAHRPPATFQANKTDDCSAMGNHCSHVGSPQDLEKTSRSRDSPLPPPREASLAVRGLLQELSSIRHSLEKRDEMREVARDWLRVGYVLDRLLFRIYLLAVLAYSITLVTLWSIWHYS
T2 sequence (Q9JJ16 whole entry): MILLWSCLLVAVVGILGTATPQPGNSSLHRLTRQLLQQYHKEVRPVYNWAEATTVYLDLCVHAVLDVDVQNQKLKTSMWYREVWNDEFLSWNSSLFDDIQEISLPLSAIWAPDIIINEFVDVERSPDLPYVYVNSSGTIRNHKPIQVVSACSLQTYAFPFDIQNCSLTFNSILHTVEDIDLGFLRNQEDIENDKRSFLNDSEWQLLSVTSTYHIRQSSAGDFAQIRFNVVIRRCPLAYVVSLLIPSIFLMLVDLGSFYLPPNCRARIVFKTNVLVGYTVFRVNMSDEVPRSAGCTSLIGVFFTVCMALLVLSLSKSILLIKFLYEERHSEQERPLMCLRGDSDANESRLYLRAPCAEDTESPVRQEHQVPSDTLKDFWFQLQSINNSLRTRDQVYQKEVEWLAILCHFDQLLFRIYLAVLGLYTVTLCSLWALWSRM

[4] = species on record: Rattus norvegicus; test: The compound was evaluated for the percentage inhibition in rat aorta stimulated with 30 uM 5-HT and tested at fixed concentration of 10 uM; assay type: functional
[5] = species on record: Cavia porcellus; test: The compound was evaluated for the percentage inhibition in guinea pig ileum stimulated with 10 uM 5-HT and tested at fixed concentration of 10 uM; assay type: functional
Method in brief: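 Guinea pig ileum in oxygenated physiological solution with 1 μM methysergide at 37 °C, isometric recording, 0.5 g resting tension. Response to 10 μM 5-HT set as 100%. After 30 min incubation with compound at 10 μM, 5-HT was re-added; response expressed as % of the previous 5-HT response.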

[6] = tested on: Rattus norvegicus; test: The compound was evaluated for the percentage increase in gastric emptying for a dose of 10 mg/kg perorally in rat; assay type: functional, Stomach; conditions: route oral
Method in brief: (§1)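 Wistar rats (160 ± 10 g) fasted overnight, dosed orally with vehicle or compound. After 60 min, gavage with 40 steel spheroids (1 mm) in 2 mL 3% carboxymethylcellulose. Killed by CO2 60 min later; spheroids left in the stomach were counted. Emptying is expressed as a percentage of paired controls.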

[7] = species on record: Rattus norvegicus; test: The compound was evaluated for the intrinsic activity in rat isolated esophageal tunica muscularis mucose; assay type: functional
Method in brief: (§2)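 Inner smooth-muscle tube of rat oesophagus (external muscularis propria removed), held in Tyrode's solution at 37 °C, pH 7.4, aerated 95% O2/5% CO2, under 250 mg tension, equilibrated 60 min. Relaxation of carbachol-induced contraction measured from agonist concentration-effect curves. Means of 8 experiments (24 for 5-HT).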

[8] = tested on: Rattus norvegicus; test: The compound was evaluated for the percentage increase in gastric emptying for a dose of 10 mg/kg perorally in rat.; assay type: functional, Stomach; conditions: route oral; method in brief: as §1
[9] = tested on: Rattus norvegicus; test: The compound was evaluated for the percentage increase in gastric emptying for a dose of 5 mg/kg perorally in rat.; assay type: functional, Stomach; conditions: route oral; method in brief: as §1
[10] = target: Serotonin 3 (5-HT3) receptor (Rattus norvegicus) (UniProt P35563+Q9JJ16); test: Inhibition dose for 50 percent antagonism for 5-hydroxytryptamine 3 receptor in vivo in rats; assay type: functional, organism-based
Method in brief: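 Male Sprague-Dawley rats (500–550 g) under urethane (1 g/kg ip), with heart rate taken from the carotid pressure signal. 5-HT 4 μg/kg iv bolus every 15 min elicited von Bezold-Jarisch bradycardia. […] ID50 by Litchfield-Wilcoxon.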

[11] = species on record: Cavia porcellus; test: The compound was evaluated for the pA2 value that was estimated using 2-methyl-5-HT in five to seven different tissues in guinea pig ileum; assay type: functional; conditions: read-out: pA2 (converted)
Method in brief: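 Guinea pig ileum in oxygenated physiological solution with 1 μM methysergide at 37 °C, isometric contractions at 0.5 g tension.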

[12] = tested on: Rattus norvegicus; test: The compound was evaluated for the percentage increase in gastric emptying for a dose of 7.5 mg/kg perorally in rat.; assay type: functional, Stomach; conditions: route oral; method in brief: as §1
[13] = The compound was evaluated for equipotent concentration ratio (ECR). whereECR = IC40 test agonist / IC40 5-HT; assay type: functional
Method in brief: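 Rat oesophageal tunica muscularis mucosae precontracted with carbachol. Two concentration-effect curves were run in the same strip, first to 5-HT and then to 5-HT or the test agonist. […] Only paired experiments were used.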

[14] = species on record: Rattus norvegicus; test: Agonist potency in rat isolated esophageal tunica muscularis mucose.; assay type: functional; method in brief: as §2
[15] = species on record: Rattus norvegicus; test: (§3) The compound was evaluated for the value in rat isolated esophageal tunica muscularis mucose; parameters: species or system Esophagus muscularis mucosa
Method in brief: (§4)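 Rat oesophageal tunica muscularis mucosae was isolated by removing the muscularis propria. Strips were held in Tyrode's solution (pH 7.4) at 37 °C, aerated with 95% O2/5% CO2, under 250 mg tension, and equilibrated 60 min. Relaxation of carbachol-induced contraction was measured. Paired concentration-effect curves were run in the same preparation, first to 5-HT, then to the test agonist. ECR = IC40 test agonist/IC40 5-HT. Mean of 8 experiments.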

[16] = species on record: Rattus norvegicus; test: Ability of compounds to relax oesophagus expressed as equipotent concentration ratio (ECR) where ECR = IC40 test agonist / IC40 5-HT; assay type: functional; method in brief: as §4
[17] = species on record: Rattus norvegicus; test: as §3; assay type: functional; method in brief: as §4
[18] = species on record: Rattus norvegicus; test: The compound was evaluated for pEC50 of 5-HT in rat isolated esophageal tunica muscularis mucose; conditions: in vitro
[19] = tested on: Rattus norvegicus; test: The compound was evaluated for the percentage increase in gastric emptying for a dose of 5 mg/kg perorally in rat; assay type: functional, Stomach; conditions: route oral; method in brief: as §1
[20] = tested on: Rattus norvegicus; test: The compound was evaluated for the percentage increase in gastric emptying for a dose of 7.5 mg/kg perorally in rat; assay type: functional, Stomach; conditions: route oral; method in brief: as §1
[21] = species on record: Rattus norvegicus; test: The compound was evaluated for the value in rat isolated esophageal tunica muscularis mucose in rat; assay type: functional; method in brief: as §2
[22] = tested on: Rattus norvegicus; test: The compound was evaluated for the percentage increase in gastric emptying for a dose of 1 mg/kg perorally in rat; assay type: functional, Stomach; conditions: route oral; method in brief: as §1
[23] = target: T1, Serotonin 1 (5-HT1) receptor; test: The compound was evaluated for the binding affinity towards 5-hydroxytryptamine 1 using [3H]5-HT as radioligand; assay type: protein assay
Method in brief: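 Membranes were resuspended with 0.1% ascorbic acid and 10 μM pargyline. Incubated with 0.3 nM [3H]-5-HT and varying test concentrations at 37 °C for 10 min, then filtered and counted by scintillation.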

Chain of D(2) dopamine receptor (P61169 whole entry): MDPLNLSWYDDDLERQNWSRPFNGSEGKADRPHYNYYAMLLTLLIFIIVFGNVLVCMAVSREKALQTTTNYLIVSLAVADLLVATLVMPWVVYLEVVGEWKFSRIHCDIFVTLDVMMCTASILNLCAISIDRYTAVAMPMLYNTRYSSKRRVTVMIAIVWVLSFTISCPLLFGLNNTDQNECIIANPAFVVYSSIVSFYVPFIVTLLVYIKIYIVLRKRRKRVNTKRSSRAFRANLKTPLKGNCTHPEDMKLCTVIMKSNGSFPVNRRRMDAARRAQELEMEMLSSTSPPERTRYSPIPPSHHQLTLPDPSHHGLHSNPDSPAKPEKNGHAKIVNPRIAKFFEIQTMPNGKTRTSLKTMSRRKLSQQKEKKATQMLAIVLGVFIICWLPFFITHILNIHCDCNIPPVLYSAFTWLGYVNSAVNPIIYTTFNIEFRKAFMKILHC

Structure (SMILES) | IC50 [1] | IC50 [2] | IC50 [3] | Inhibition [4] | Inhibition [5] | Increase [6] | other results
Oc1ccccc1N1CCN(c2nc3ccccc3s2)CC1 | > 10 µM | > 10 µM | > 10 µM | 49.3% | 40.8% | -14.2% | –
c1ccc2sc(N3CCN(Cc4ccc5c(c4)OCO5)CC3)nc2c1 | > 10 µM | > 10 µM | 0.95 µM | 21.2% | 74.5% | – | Intrinsic activity [7]: 0.91; Increase [8]: 62.8%; Increase [9]: 45%; ID50 [10]: 0.18 mg/kg; Kb [11]: 0.316 µM; Increase [12]: 43.3%; Ratio [13]: 22; EC50 [14]: 0.263 µM
c1ccc(CN2CCN(c3nc4ccccc4o3)CC2)cc1 | > 10 µM | > 10 µM | > 10 µM | 21.9% | 48.8% | 15.1% | –
CCN(CC)CCNC(=O)c1cc(Cl)c(N)cc1OC [METOCLOPRAMIDE] | – | – | – | – | – | 37.1% | –
Clc1cccc(N2CCN(c3nc4ccccc4s3)CC2)c1 | > 10 µM | > 10 µM | > 10 µM | – | -21.9% | – | –
Cc1[nH]c2ccc(O)cc2c1CCN | – | – | – | – | – | – | Intrinsic activity [7]: 1; CL [15]: 4.9%; Ratio [16]: 643
NCCc1c[nH]c2ccc(O)cc12 [SEROTONIN] | – | – | – | – | – | – | Intrinsic activity [17]: 1; pEC50 [18]: 7.91
COc1cc(N)c(Cl)cc1C(=O)NC1CCN(CCCOc2ccc(F)cc2)CC1OC (stereo not given) [CISAPRIDE] | – | – | – | – | 98.1% | 67% | Increase [19]: 47.2%; Intrinsic activity [7]: 0.92; Increase [20]: 59.5%; EC50 [21]: 0.0589 µM; Kb [11]: 0.001 µM
c1ccc2oc(N3CCN(Cc4ccc5c(c4)OCO5)CC3)nc2c1 | > 10 µM | > 10 µM | > 10 µM | 19.4% | 55.8% | 23.1% | –
COc1ccccc1N1CCN(c2nc3ccccc3o2)CC1 | > 10 µM | > 10 µM | > 10 µM | 14.7% | 25.6% | – | –
COc1ccccc1N1CCN(c2nc3ccccc3s2)CC1 | > 10 µM | > 10 µM | > 10 µM | 7.1% | 43% | -27.5% | –
Cc1nccn1CC1CCc2c(c3ccccc3n2C)C1=O (stereo not given) [ONDANSETRON] | – | – | – | – | – | – | Increase [22]: 44.2%
c1ccc(CN2CCN(c3nc4ccccc4s3)CC2)cc1 | > 10 µM | > 0.00001 M | 0.033 µM | 14.8% | 74.4% | 44.6% | ID50 [10]: 0.16 mg/kg; Kb [11]: 0.501 µM
CCOc1ccccc1N1CCN(c2nc3ccccc3s2)CC1 | > 10 µM | – | > 10 µM | 10.3% | -22.2% | – | IC50 [23]: > 10 µM
Oc1ccccc1N1CCN(c2nc3ccccc3o2)CC1 | > 10 µM | > 10 µM | > 10 µM | 29.1% | 46.1% | -30.2% | –
O=C(c1ccc(F)cc1)C1CCN(CCn2c(=O)[nH]c3ccccc3c2=O)CC1 [KETANSERIN] | – | – | – | 90% | – | – | –
